Source: ChEMBL document CHEMBL4414651, “Discovery and Optimization of Salicylic Acid-Derived Sulfonamide Inhibitors of the WD Repeat-Containing Protein 5-MYC Protein-Protein Interaction” (J Med Chem, 2019)
Blank lines part the entries; values can stand above or below the compound they belong to. Calls of active or inactive are those of the source. The rule behind the calls is not given here.

What was measured:
[1] = biological target: T1, WD repeat-containing protein 5 (Homo sapiens, UniProt P61964)
[2] = biological target: T1, WD repeat-containing protein 5; assay: Binding affinity to WDR5 (unknown origin) assessed as inhibition of WDR5-MLL1 protein-protein interaction by TR-FRET assay
[3] = biological target: T1, WD repeat-containing protein 5; assay: Binding affinity to N-terminal FLAG-tagged human full-length WDR5 expressed in HEK293T cells harboring human C-terminal HA-tagged c-MYC assessed as disruption of WDR5-RBBP5 protein-protein interaction at 50 uM by SDS-PAGE based immunoblot assay; format: cell-based
Procedure, shortened: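 HEK293 cells expressing FLAG-WDR5 and c-MYC-HA were kept in DMEM with 10% FBS, hygromycin B 50 μg/mL and puromycin 100 ng/mL. Lysates in Tris pH 8.0/NaCl/EDTA/1% Triton buffer were treated with compound at 50 μM or 6.25–50 μM. α-FLAG magnetic M2 beads, 2 h at 4 °C, then SDS-PAGE and α-RBBP5 immunoblot. Quantified against vehicle; at least two independent repeats.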

[4] = biological target: T1, WD repeat-containing protein 5; assay: Binding affinity to N-terminal FLAG-tagged human full-length WDR5 expressed in HEK293T cells harboring human C-terminal HA-tagged c-MYC assessed as disruption of WDR5-c-MYC protein-protein interaction at 50 uM by SDS-PAGE based immunoblot assay; format: cell-based
Homo sapiens = species: Homo sapiens; assay: Inhibition of human MLL1/WDR5/RBBP5/ASH2L/DPY30 complex assessed as reduction in histone methyl-transferase activity using H3-peptide as substrate
[5] = Apparent permeability from apical to basolateral side in MDCK cells; format: ADME, cell-based, Canis lupus familiaris; conditions: dog
[6] = Protein binding in plasma (unknown origin) assessed as unbound fraction; format: ADME, cell-free
[7] = Solubility of the compound; format: physicochemical
Procedure, shortened: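 Kinetic solubility, measured by an outside contract lab using a standard commercial assay format.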

[8] = biological target: T1, WD repeat-containing protein 5; assay: Binding affinity to N-terminal FLAG-tagged human full-length WDR5 […] assessed as change in melting temperature at 10 uM by differential scanning fluorimetry
Procedure, shortened: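 Thermal shift (differential scanning fluorimetry) on WDR5, with compounds at 10 μM. Samples were run in triplicate, and ΔTm is the average melting-temperature shift read by fluorescence.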

SMILES: O=C(O)c1cc(OC(F)(F)F)cc(NS(=O)(=O)c2cc(Br)cc(Cl)c2O)c1O
Kd [1]: 51 nM
inhibition [2]: inactive

SMILES: COc1ccc(Br)cc1S(=O)(=O)Nc1cc(Cl)cc(C(=O)O)c1O
Kd [1]: 431 nM

SMILES: N#CC1(c2ccc(O)c(NS(=O)(=O)c3cc(Br)ccc3O)c2)CCCC1
Kd [1]: 614 nM

SMILES: O=S(=O)(Nc1cc(Cl)ccc1O)c1cccc(Br)c1
Kd [1]: 36100 nM

SMILES: CNC(=O)c1cc(NS(=O)(=O)c2cc(Br)ccc2O)cc(S(F)(F)(F)(F)F)c1
Kd [1]: 848 nM

SMILES: O=C(O)c1cc(C2CC2)cc(NS(=O)(=O)c2cc(Br)ccc2O)c1O
Activity [3]: Active
Kd [1]: 184 nM
inhibition [2]: inactive
Activity [4]: Active

SMILES: O=C(O)c1cc(C2CC2)cc(NS(=O)(=O)c2cc(Br)cc(Cl)c2O)c1O
Kd [1]: 207 nM

SMILES: CS(=O)(=O)c1cc(Cl)cc(NS(=O)(=O)c2cc(Br)ccc2O)c1O
inhibition (Homo sapiens): Active
Kd [1]: 1070 nM

SMILES: CS(=O)(=O)c1cc(NS(=O)(=O)c2cc(Br)ccc2O)cc(S(F)(F)(F)(F)F)c1
Papp [5]: 16.1 ×10⁻⁶ cm/s
Kd [1]: 511 nM
Fu [6]: 0.002%
solubility [7]: > 100 µM

SMILES: N#CC1(c2cc(NS(=O)(=O)c3ccc(Br)cc3O)c(O)c(C(=O)O)c2)CCC1
ΔTm [8]: 0.42 °C

SMILES: CNC(=O)c1cc(C2(C#N)CCCCC2)cc(NS(=O)(=O)c2cc(Br)cc(Cl)c2O)c1O
Activity [3]: Active
Kd [1]: 362 nM
Activity [4]: Active

Kd [1]: > 125000 nM
SMILES: CCOc1ccc(S(=O)(=O)Nc2ccccc2C(=O)O)c(C)c1C

SMILES: CNC(=O)c1cc(NS(=O)(=O)c2cc(Br)ccc2O)cc(C2(C#N)CCC2)c1
Kd [1]: 1080 nM

SMILES: N#CC1(c2ccc(O)c(NS(=O)(=O)c3cc(Br)ccc3O)c2)CCCCC1
Kd [1]: 229 nM

SMILES: CNC(=O)c1cc(NS(=O)(=O)c2cc(Br)cc(Cl)c2O)cc(C2(C#N)CCC2)c1
Kd [1]: 128 nM

SMILES: CS(=O)(=O)c1cc(NS(=O)(=O)c2cc(Br)cc(Cl)c2O)cc(C2(C#N)CCC2)c1
Kd [1]: 215 nM

SMILES: N#CC1(c2cc(NS(=O)(=O)c3cc(Br)ccc3O)c(O)c(C(=O)O)c2)CCC1
Activity [3]: Active
Kd [1]: 67 nM
ΔTm [8]: 3.9 °C
Activity [4]: Active

Kd [1]: 104 nM
SMILES: N#CC1(c2cc(NS(=O)(=O)c3cc(Br)cc4cccnc34)c(O)c(C(=O)O)c2)CCC1

SMILES: CNC(=O)c1cc(S(F)(F)(F)(F)F)cc(NS(=O)(=O)c2cc(Br)cc(Cl)c2O)c1O
Kd [1]: 190 nM
Activity [4]: Active

SMILES: COc1ccccc1S(=O)(=O)Nc1cc(Cl)ccc1O
Kd [1]: > 40000 nM

SMILES: O=S(=O)(Nc1cc(C2(C(F)(F)F)CC2)ccc1O)c1cc(Br)ccc1O
Kd [1]: 547 nM

SMILES: O=C(O)c1cc(NS(=O)(=O)c2cc(Br)ccc2O)cc(OC(F)(F)F)c1
Kd [1]: 194 nM

SMILES: O=C(O)c1c(O)c(NS(=O)(=O)c2cc(Br)ccc2O)cc(C2CC2)c1F
inhibition (Homo sapiens): Active
Papp [5]: 0.61 ×10⁻⁶ cm/s
Kd [1]: 122 nM
Fu [6]: < 0.0008%
solubility [7]: > 100 µM

SMILES: O=C(O)c1cc(Cl)cc(NS(=O)(=O)c2cc(Br)ccc2O)c1
Kd [1]: 2880 nM

SMILES: CS(=O)(=O)c1cc(Cl)cc(NS(=O)(=O)c2cc(Br)cc(Cl)c2O)c1O
inhibition (Homo sapiens): Active
Kd [1]: 123 nM
Activity [4]: Active

SMILES: N#CC1(c2ccc(O)c(NS(=O)(=O)c3cc(Br)ccc3O)c2)CC1
Kd [1]: 852 nM
inhibition [2]: inactive

Kd [1]: 825 nM
Activity [4]: Active
SMILES: CNC(=O)c1cc(C2(C#N)CCC2)cc(NS(=O)(=O)c2cc(Br)cc3cccnc23)c1O

SMILES: CS(=O)(=O)c1cc(Cl)cc(NS(=O)(=O)c2cc(Br)cc(Cl)c2O)c1
Papp [5]: 3.89 ×10⁻⁶ cm/s
Kd [1]: 220 nM
Fu [6]: 0.0007%
solubility [7]: > 100 µM

SMILES: COc1ccc(I)cc1S(=O)(=O)Nc1cc(Cl)ccc1O
Kd [1]: 8390 nM

SMILES: CNC(=O)c1cc(Cl)cc(NS(=O)(=O)c2cc(Br)cc(Cl)c2O)c1O
Kd [1]: 298 nM

SMILES: O=C(O)c1cc(NS(=O)(=O)c2cc(Br)ccc2O)cc(S(F)(F)(F)(F)F)c1
Kd [1]: 64 nM

SMILES: O=S(=O)(Nc1cc(C2CC2)ccc1O)c1cc(Br)ccc1O
Kd [1]: 818 nM

SMILES: N#CC1(c2cc(NS(=O)(=O)c3cc(Br)ccc3O)c(O)c(C(=O)O)c2)CCCCC1
Kd [1]: 195 nM

SMILES: COc1ccc(Br)cc1S(=O)(=O)Nc1cc(C(C)(C)C)ccc1O
Kd [1]: 3780 nM

SMILES: CNC(=O)c1c(O)c(NS(=O)(=O)c2cc(Br)cc(Cl)c2O)cc(C2CC2)c1F
inhibition (Homo sapiens): Active
Activity [3]: Active
Kd [1]: 238 nM
Activity [4]: Active
